# The list is not random: actives were taken first. Their share in the collection is about 2.3%.
# T cell HTS = modulators of CD8 T cell-vesicle binding, primary screen, mouse 2C CD8+ T cells, flow cytometry; 2C CD8+ T cell-vesicle binding; hits give low values; response (vesicle binding), % at 7 µM; 330,000 compounds, 0.068% hits; AID 2052, 2009;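 active = response, share of CD8 T cells binding vesicles, and their 90th percentile fluorescence all below set limits, cut at about 80% in these data, passing the limit was not always enough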;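 also: values below 100% mean blocked vesicle binding to the CD8+ T cells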
#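 Test system: purified 2C TCR transgenic mouse naive CD8+ T cells. Probe or stimulus: QL9-peptide-loaded Drosophila micro-vesicles bearing Ld, ICAM-1 and B7-1. Incubation: binding step 1.5 h, 37 °C, antibody labelling 20 min, ice. Measured by: flow cytometry of vesicle-bound cells.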
# DSG3 Ab inh = inhibitors of pemphigus antibody binding to DSG3, primary screen, biochemical, bead-based, flow cytometry, scFv-GFP. Desmoglein-3 (Homo sapiens), P32926. DSG3-coupled beads, scFv-anti-DSG3-GFP binding; hits give low values. binding (percent of control), % at 10 µM. 310,000 compounds, 0.48% hits. AID 588358, 2011;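 active = binding more than 3 SD below its plate's average and above zero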;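 also: hits lower antibody fragment binding to DSG3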
# Bim-Mcl-1 = inhibitors of Bim peptide binding to Mcl-1, primary screen, biochemical, bead-based flow cytometry, multiplex; Bim peptide-Mcl-1 binding; 190,000 compounds, 0.1% hits; inhibition, % at 10 µM; in the data active = inhibition above about 40%
# MCL1-BIM inh = inhibitors of MCL1 binding to BIM-BH3, primary screen, biochemical, fluorescence polarization. Induced myeloid leukemia cell differentiation protein Mcl-1 (Homo sapiens), Q07820. GST-MCL1 / FITC-Bim-BH3 fluorescence polarization. inhibition, % at 10.9 µM. 320,000 compounds, 0.68% hits. AID 2057, 2009;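 active = inhibition above the mean inhibition of all tested compounds plus 3 SD, set per campaign, cut at about 40% in these data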;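 also: higher means more loss of mP so more displacement of Bim peptide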
# Mcl1 Noxa PPI = Mcl-1/Noxa binding inhibitors, primary screen, biochemical, TR-FRET, 1536-well | 220,000 compounds, 1.5% hits | AID 1022, 2008 | TR-FRET Mcl-1/Noxa peptide binding, 2 h | Induced myeloid leukemia cell differentiation protein Mcl-1 (Homo sapiens), Q07820 | inhibition, % at 21.7 µM;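 active = compounds that cut the protein-peptide binding signal by more than 50% relative to plate controls in a single-dose test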;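 also: His-tagged Mcl-1 with rhodamine Noxa BH3 peptide and terbium anti-His antibody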
# Mcl1 Bid PPI = Mcl-1/Bid binding inhibitors, primary screen, biochemical, TR-FRET, 1536-well; Induced myeloid leukemia cell differentiation protein Mcl-1 (Homo sapiens), Q07820; TR-FRET Mcl-1/Bid-Dy647 peptide binding; AID 1021, 2008; inhibition, % at 21.7 µM; 220,000 compounds, 0.97% hits;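 active = compounds that cut the binding signal by more than half at the single screening dose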;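 also: His-tagged Mcl-1 with europium anti-His antibody binding Bid BH3 peptide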
# A number is an active result; n = inactive; x = not tested or not shown.
SMILES,T cell HTS,DSG3 Ab inh,Bim-Mcl-1,MCL1-BIM inh,Mcl1 Noxa PPI,Mcl1 Bid PPI
O=C(O)C1CCN(S(=O)(=O)c2cccc3cccnc23)CC1,n,n,x,n,x,x
Cc1cc(NC(=O)c2ccco2)ncc1NC(=O)CCc1ccccc1,n,n,n,n,n,n
COc1cc(C(=O)N2CCN(Cc3ccccc3C(F)(F)F)CC2)cc(OC)c1OC,n,n,n,n,n,n
CCCNc1nc2c(c(=O)[nH]c(=O)n2C)n1CCOc1ccccc1,n,n,x,n,x,x
O=C(c1ccccc1)N1CCN(Cc2ccccc2Br)CC1,n,n,n,n,n,84
NC(=S)n1[nH]c(-c2ccc([N+](=O)[O-])cc2)c(N=Nc2ccc(O)cc2)c1=O,n,x,n,n,73,65
Oc1ccccc1Nc1nc(NCc2ccccc2)c2ccccc2n1,n,n,n,n,59,n
CCN(CC)c1ccc(NC(=O)C2CC3CCC2C3)cc1 (stereo not given),n,n,n,n,67,n
Cc1cccc(NC(=O)CSCC(=O)Nc2ccc(S(=O)(=O)N3CCCCC3)cc2)c1,x,n,x,x,x,x
Clc1nnc(NC2CCCCC2)c(Cl)c1Cl,x,n,x,x,x,x
Cn1c(CNC(=O)CNC(=O)c2ccc(F)cc2)cc(=O)n(C)c1=O,0.0,n,x,n,x,x
CNC(=O)COC(=O)COc1ccc2c(C)cc(=O)oc2c1,n,n,n,n,n,n
O=C1c2cccc3c(N4CCCCC4)ccc(c23)C(=O)N1c1ccccc1O,n,n,n,n,n,n
CCc1nc2oc3cc(OC)ccc3c(=O)c2c(=O)n1-c1ccccc1,n,n,n,n,n,n
CC(C)(CNC(=O)c1cc2c(s1)CCCC2)N1CCOCC1,68,n,x,n,x,x
CCOC(=O)C1=C(Cc2ccc(C)cc2)C(=O)c2ccccc2C1=O,n,x,n,n,67,n
O=C(O)C1CCN(C(=O)c2ccc3c(c2)OCO3)CC1,n,n,x,n,x,x
COc1ccc(/C=C(\C#N)C(=O)NCc2ccccc2)cc1,n,n,x,n,x,x
COc1cc2[nH]c(=O)n(CCC(=O)N3CCN(Cc4ccccc4)CC3)c(=O)c2cc1OC,n,n,n,n,n,n
O=C(Nc1ccc2[nH]c(=S)sc2c1)Nc1ccccc1F,n,n,x,n,55.5,n
Cc1cccc(C(=O)Nc2cccc3cccnc23)c1,n,n,x,x,x,x
Cc1ccc(Nc2cc(=O)n(C)c(=O)[nH]2)cc1C,x,n,x,x,x,x
CCC(=O)N1CCCc2cc(S(=O)(=O)N3CCN(c4ncccn4)CC3)ccc21,n,n,n,n,n,n
COc1c(F)cccc1C1=CC(=O)C[C@H](c2ccc(F)cc2)C1,x,n,x,x,x,x
c1cc2c(cc1NC1CCCCCC1)OCO2,n,n,x,47,x,x
SMILES,T cell HTS,DSG3 Ab inh,Bim-Mcl-1,MCL1-BIM inh,Mcl1 Noxa PPI,Mcl1 Bid PPI
CCNc1ccc(S(N)(=O)=O)cc1[N+](=O)[O-],n,n,n,n,51,n
CCOC(=O)C1C(c2ccc(O)c(OC)c2)NC(=O)NC1(O)C(F)(F)F (stereo not given),n,n,x,n,x,x
Cn1cccc1C(=O)NNC(=O)c1ccccc1Br,0.0,n,x,n,x,x
CC(C)(C)SCCNC(=O)CN(c1ccccc1)S(=O)(=O)c1ccc(F)cc1,n,5.2,n,n,n,n
O=C1NC(=S)S/C1=C\c1ccc(SCc2ccccc2)o1,n,n,n,n,81,n
Cc1cccc(Nc2nc(-c3ccc(O)cc3O)cs2)n1,n,n,x,n,x,x
CC(C)C1N=C2c3ccccc3N=C(SCc3cc(=O)n4cc(Cl)ccc4n3)N2C1=O (stereo not given),n,77.8,n,n,n,n
CC(=O)N(C)c1ccc(NC(=O)Cc2cccs2)cc1,n,n,x,n,x,x
O=C1c2ccccc2-c2onc3c(Oc4ccccc4)cc(O)c1c23,x,x,n,x,59,n
Cc1ccccc1C(=O)NNC(=O)c1cccn1C,n,n,x,n,x,x
Cn1c2c(c(=O)n(C)c1=O)C(NC(=O)C(C)(C)C)(C(F)(F)F)C(=O)N2 (stereo not given),n,n,n,n,n,n
COc1cc(/C=C2\SC(=S)N(CC(=O)Nc3ccc(O)cc3)C2=O)cc(OC)c1OC,x,n,n,x,77,n
CC(=O)N1CCCN(Cc2cn(-c3ccc(C)cc3)nc2-c2ccc(F)cc2)CC1,n,n,n,n,n,56.3
COc1ccc(NC(=O)/C(C#N)=C/c2ccc(Br)o2)cc1,n,n,n,n,58,n
Cc1ccccc1OCC(=O)Nc1ccccc1-c1ccccc1,n,8.5,x,n,x,x
COc1ccccc1N1CCN(/N=C/c2cc(OC)c(O)c(OC)c2)CC1,n,n,n,n,54,n
CCOC(=O)c1c(NC(=O)C2C3C=CC(C3)C2C(=O)O)sc2c1CCCC2 (stereo not given),n,37,n,n,n,n
Cc1cc(C)c(NC(=O)Cn2nnc(C(=O)Nc3ccc(F)cc3F)c2N)c(C)c1,n,n,x,n,x,x
CC1=NN(c2ccc(Br)cc2)C(=O)/C1=C/c1cccs1,n,n,n,n,x,x
Cc1cccc(CCNC(=O)C2CCN(S(=O)(=O)c3cccc4cccnc34)CC2)c1,n,n,x,n,x,x
CS(=O)(=O)N(CC(=O)N1CCc2ccccc2C1)c1ccccc1F,n,n,x,n,x,x
O=C(Nc1cccc(C(F)(F)F)c1)Oc1ccccc1N1CCOCC1,n,n,x,n,n,n
O=C1CCCN1CCCNCC(=O)N1c2ccccc2Sc2ccccc21,n,n,n,n,n,51.4
CCCC(=O)Nc1ccc(S(=O)(=O)N2CCc3ccccc32)cc1,x,n,x,x,x,x
CCOC(=O)C(=O)Cc1cccnn1,x,47.2,x,x,x,x
SMILES,T cell HTS,DSG3 Ab inh,Bim-Mcl-1,MCL1-BIM inh,Mcl1 Noxa PPI,Mcl1 Bid PPI
NC(=S)n1[nH]c(-c2ccc([N+](=O)[O-])cc2)c(N=Nc2cccc(Cl)c2)c1=O,x,n,n,x,93,82
CCOc1cc(/C=C2/NC(=O)N(CC(=O)Nc3cccc(C)c3)C2=O)ccc1OCC(N)=O,n,50,n,n,59,n
CCc1cc(CN2CCOCC2)c(NC(=O)c2ccccc2)s1,n,n,n,n,n,n
N#Cc1ccccc1COC(=O)c1ccc(Br)o1,n,n,x,n,x,x
CC(=O)c1ccc(NC(=O)CC2Nc3cccc4cccc(c34)NC2=O)cc1 (stereo not given),n,n,n,n,83,n
COc1ccc(-c2nn(CCC(=O)O)cc2/C=C2\SC(N)=NC2=O)cc1,n,n,n,n,67.0,n

# From PubChem BioAssay
